The source of these data is PMC8293762 (Slas Discovery, 2021).

Assay [1] addresses T1, HCN4 (Homo sapiens, UniProt Q9Y3Q4).
T1 sequence (Q9Y3Q4 1-1203): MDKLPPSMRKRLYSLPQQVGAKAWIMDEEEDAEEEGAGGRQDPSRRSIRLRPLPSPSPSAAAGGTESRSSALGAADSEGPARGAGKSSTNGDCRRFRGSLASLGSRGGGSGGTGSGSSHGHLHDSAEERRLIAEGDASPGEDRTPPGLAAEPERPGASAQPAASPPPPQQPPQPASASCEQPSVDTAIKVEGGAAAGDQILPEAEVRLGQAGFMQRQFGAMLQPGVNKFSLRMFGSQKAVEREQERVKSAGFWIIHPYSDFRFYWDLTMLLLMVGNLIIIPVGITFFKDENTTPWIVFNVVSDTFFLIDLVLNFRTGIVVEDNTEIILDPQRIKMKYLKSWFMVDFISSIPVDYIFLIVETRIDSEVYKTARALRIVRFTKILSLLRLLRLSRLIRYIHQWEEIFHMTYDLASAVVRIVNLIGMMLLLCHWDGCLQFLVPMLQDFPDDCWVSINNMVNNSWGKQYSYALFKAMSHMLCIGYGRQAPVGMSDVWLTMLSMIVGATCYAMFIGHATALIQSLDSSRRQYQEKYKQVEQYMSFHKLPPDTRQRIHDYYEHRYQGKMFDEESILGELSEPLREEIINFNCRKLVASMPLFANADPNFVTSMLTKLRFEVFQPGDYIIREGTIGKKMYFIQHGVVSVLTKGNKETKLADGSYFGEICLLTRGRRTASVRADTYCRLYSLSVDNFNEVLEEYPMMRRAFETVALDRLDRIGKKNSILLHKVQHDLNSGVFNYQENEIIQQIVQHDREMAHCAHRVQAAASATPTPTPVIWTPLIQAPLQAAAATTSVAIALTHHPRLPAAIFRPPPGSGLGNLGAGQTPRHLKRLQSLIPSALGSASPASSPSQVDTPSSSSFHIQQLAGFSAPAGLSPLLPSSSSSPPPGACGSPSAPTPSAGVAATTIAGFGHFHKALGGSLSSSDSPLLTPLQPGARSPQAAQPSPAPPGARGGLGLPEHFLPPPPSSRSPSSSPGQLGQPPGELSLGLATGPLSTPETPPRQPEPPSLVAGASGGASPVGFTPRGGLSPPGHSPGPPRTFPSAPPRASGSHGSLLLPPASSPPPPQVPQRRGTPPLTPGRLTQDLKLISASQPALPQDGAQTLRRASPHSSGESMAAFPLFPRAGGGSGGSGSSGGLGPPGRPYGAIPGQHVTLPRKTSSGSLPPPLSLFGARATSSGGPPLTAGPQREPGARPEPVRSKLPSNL
Format: cell-based. Conditions: six repetitive hyperpolarization pulses, Fig. 2A,B.

In assay [2] the test system is isolated rat right atrium. Kind of assay: Heart rate in isolated rat right atrium in vitro. The following applies: data not shown.
Assay [3] addresses T1, HCN4. Kind of assay: Random screening of ~16,000 compounds for HCN4 blockade, IonWorks. Format: cell-based. The following applies: six-pulse protocol; blockade traces, Fig. 3C. In a few lines:
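Human HCN4 (Thr110Ser) stably expressed in CHO-K1 cells, grown at 37 °C, then held at 30 °C for 2−8 days before recording. Perforated-patch (amphotericin B) IonWorks recording, SH mode then PPC mode. Held at −30 mV with a +10 mV leak prepulse, then six hyperpolarizing pulses. Test compound at 30 μM, DMSO 0.3% per well. Current at end of last pulse read before and 5−10 min after addition; percent inhibition from post/pre ratio.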
Background: In patch-clamp work, channel activity is measured electrically.

Regarding `COc1cc2c(cc1OC)CC(=O)N(CCCN(C)C[C@H]1Cc3cc(OC)c(OC)cc31)CC2` [Ivabradine], the “Use dependence of HCN4 blockade according to pulse number” value in assay [1] is “use-dependent blockade”.
As to `COc1cc(Cl)c(S(=O)(=O)N[C@@H](C)C(=O)N2CCC(N3CCCCC3)CC2)cc1Cl` [T-478, N-[(2S)-1-([1,4′-bipiperidin]-1′-yl)-1-oxopropan-2-yl]-2,5-dichloro-4-methoxybenzene-1-sulfonamide], in assay [2], the “Effect on heart rate in isolated rat right atrium” value is listed as “reduced heart rate”. Also, in assay [3], the “Use dependence of HCN4 blockade over six pulses” value (from here on “Use dependence … over six pulses”) is “use-dependent blockade”.
For `FC(F)(F)c1cccc(-c2ccc3c(c2)CNCC3)c1` [T-524, 7-[3-(trifluoromethyl)phenyl]-1,2,3,4-tetrahydroisoquinoline] the same measures were “reduced heart rate” and “almost the same blockade or even a decreasing blockade over six pulses”.
Take `O=C(c1ccc(-n2cccn2)nc1)N1CCN2C(=O)OC(c3ccccc3)(c3ccccc3)[C@H]2C1` [T-788, (8aR)-1,1-diphenyl-7-[6-(1H-pyrazol-1-yl)pyridine-3-carbonyl]hexahydro-3H-[1,3]oxazolo[3,4-a]pyrazin-3-one]: in assay [2], the “Effect on heart rate in isolated rat right atrium” value is reported as “reduced heart rate”. The “Use dependence … over six pulses” value in assay [3] is given as “almost the same blockade or even a decreasing blockade over six pulses”.
With ZD7288 [reference compound], in assay [3], the “Use dependence … over six pulses” value is reported as “almost the same blockade or even a decreasing blockade over six pulses”.
